Experimental data published in ChEMBL document CHEMBL4346670, “Discovery of Novel Janus Kinase (JAK) and Histone Deacetylase (HDAC) Dual Inhibitors for the Treatment of Hematological Malignancies” (J Med Chem, 2019).

Legend:
[1] = system: HEL; experiment: Antiproliferative activity against HEL cells harboring JAK2 V617F mutant assessed as reduction in cell viability after 48 hrs by MTT assay; type: functional, cell-based; settings: Homo sapiens
[2] = system: MOLT-4; experiment: Antiproliferative activity against human MOLT4 cells assessed as reduction in cell viability after 48 hrs by MTT assay; type: functional, cell-based; settings: MOLT-4, 48 h
Outline: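 Cells kept in RPMI1640 with 10% FBS at 37 °C, 5% CO2. Seeded and grown for 12 h, then exposed to a range of compound concentrations for 48 h. 0.5% MTT added for 4 h, formazan dissolved in DMSO, absorbance read at 570 nm.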

[3] = molecular target: Tyrosine-protein kinase JAK2 (Homo sapiens, UniProt O60674); experiment: Inhibition of recombinant human JAK2 using Ulight-CAGAGAIETDKEYYTVKD as substrate measured after 60 mins by LANCE assay
[4] = system: K562; experiment: Antiproliferative activity against human K562 cells assessed as reduction in cell viability after 48 hrs by MTT assay; type: functional, cell-based; settings: K562, 48 h
[5] = molecular target: Histone deacetylase; experiment: Inhibition of HDAC in human HeLa nuclear extract using Boc-Lys(acetyl)-AMC as substrate preincubated for 5 mins followed by substrate addition and measured after 30 mins by fluorescence assay; type: cell-based
[6] = system: Jurkat; experiment: Antiproliferative activity against human Jurkat cells assessed as reduction in cell viability after 48 hrs by MTT assay; type: functional, cell-based

Chain of Tyrosine-protein kinase JAK2 (O60674 whole entry): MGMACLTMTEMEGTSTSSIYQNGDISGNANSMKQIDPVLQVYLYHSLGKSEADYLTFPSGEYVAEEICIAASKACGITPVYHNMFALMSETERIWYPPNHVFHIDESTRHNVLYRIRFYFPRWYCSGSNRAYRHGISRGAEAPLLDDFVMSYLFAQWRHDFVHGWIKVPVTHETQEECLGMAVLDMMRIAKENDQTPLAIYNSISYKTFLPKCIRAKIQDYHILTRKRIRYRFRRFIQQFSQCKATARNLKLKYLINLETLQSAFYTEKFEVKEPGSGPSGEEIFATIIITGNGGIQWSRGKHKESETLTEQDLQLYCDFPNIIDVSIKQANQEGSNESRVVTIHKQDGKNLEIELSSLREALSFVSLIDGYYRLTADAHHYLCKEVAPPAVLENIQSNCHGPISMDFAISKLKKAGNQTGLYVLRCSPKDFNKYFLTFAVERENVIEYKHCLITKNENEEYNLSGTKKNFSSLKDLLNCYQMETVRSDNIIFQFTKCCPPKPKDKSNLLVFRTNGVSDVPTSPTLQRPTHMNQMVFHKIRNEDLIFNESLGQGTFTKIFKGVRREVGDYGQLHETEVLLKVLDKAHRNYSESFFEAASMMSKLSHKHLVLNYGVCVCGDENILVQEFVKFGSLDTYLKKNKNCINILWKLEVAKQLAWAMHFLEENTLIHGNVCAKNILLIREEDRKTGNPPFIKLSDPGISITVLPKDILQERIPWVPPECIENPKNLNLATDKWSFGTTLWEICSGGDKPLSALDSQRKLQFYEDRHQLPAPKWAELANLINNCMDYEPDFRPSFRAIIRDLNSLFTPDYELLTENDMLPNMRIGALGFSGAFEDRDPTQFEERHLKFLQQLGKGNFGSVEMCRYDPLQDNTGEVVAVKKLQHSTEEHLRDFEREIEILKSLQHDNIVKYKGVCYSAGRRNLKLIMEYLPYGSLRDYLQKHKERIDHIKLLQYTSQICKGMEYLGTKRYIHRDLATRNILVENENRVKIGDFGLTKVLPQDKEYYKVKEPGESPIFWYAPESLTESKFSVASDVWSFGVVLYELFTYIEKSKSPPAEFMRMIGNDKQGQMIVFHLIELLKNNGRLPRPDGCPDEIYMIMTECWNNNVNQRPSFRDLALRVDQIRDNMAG

Row | IC50 [2] [nM] | IC50 [3] [nM] | IC50 [4] [nM] | IC50 [5] [µM] | IC50 [6] [nM] | Compound | IC50 [1] [nM]
1 | 240 | > 100 | 480 | 0.041 |  | O=C(CCCCCCn1cc(Nc2ncc(C(F)(F)F)c(Nc3ccc(F)cc3)n2)cn1)NO | 420
2 |  | 85 |  | 0.037 |  | CNc1nc(Nc2cnn(CCCCCCC(=O)NO)c2)ncc1C(F)(F)F | 
3 |  | 30 |  | 0.026 |  | CCCNc1nc(Nc2cnn(CCCCCCC(=O)NO)c2)ncc1Cl | 
4 | 320 | 20 | 910 | 0.037 | 170 | O=C(CCCCCCn1cc(Nc2ncc(Cl)c(N3CCOCC3)n2)cn1)NO | 470
5 | 630 | 18 | 1810 | 0.018 | 310 | O=C(CCCCCn1cc(Nc2ncc(Cl)c(Nc3ccccc3Cl)n2)cn1)NO | 430

The next lines start with the compound.

Row | Compound | IC50 [2] [nM] | IC50 [3] [nM] | IC50 [4] [nM] | IC50 [5] [µM] | IC50 [6] [nM] | IC50 [1] [nM]
6 | O=C(CCCn1cc(Nc2ncc(Cl)c(Nc3ccc(F)cc3)n2)cn1)NO |  | 10 |  | > 10 |  | 
7 | O=C(CCn1cc(Nc2ncc(Cl)c(Nc3ccc(F)cc3)n2)cn1)NO |  | 22 |  | > 10 |  | 
8 | O=C(CCCCCCn1cc(Nc2nccc(Nc3ccc(F)cc3)n2)cn1)NO |  | > 100 |  | 0.018 |  | 
9 | O=C(CCCCCCn1cc(Nc2ncc(Cl)c(Nc3ccccc3)n2)cn1)NO | 160 | 12 | 420 | 0.019 | 90 | 180
10 | O=C(CCCCCn1cc(Nc2ncc(Cl)c(Nc3cccc(Cl)c3)n2)cn1)NO | 80 | 7 | 580 | 0.004 | 50 | 80
11 | O=C(CCCCCCn1cc(Nc2ncc(Cl)c(Nc3ccccc3Cl)n2)cn1)NO | 510 | 46 | 860 | 0.01 | 250 | 340
12 | CNc1nc(Nc2cnn(CCCCCC(=O)NO)c2)ncc1Cl |  | 36 |  | 0.104 |  | 
13 | O=C(CCCCCn1cc(Nc2ncc(Cl)c(Nc3ccc(F)cc3)n2)cn1)NO | 120 | 5 | 420 | 0.026 | 60 | 150
